# Measurements: PubChem BioAssay AID1885 (Broad Institute, 2009)
# Among all 300,000 compounds or so, about 4,400 (1.5%) were called active. Only a selection was taken, and actives are over-represented in it overall. A number with no mark means an inactive call.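 How the source made its calls: active means mean inhibition across valid replicates above about 55% (limit read from the data); inconclusive means mean below that limit but half or more replicates reach it; inactive means mean below it, under half of replicates reach it.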
# Experiment: inhibitors of intracellular T. cruzi growth, primary screen, luminescence, NIH3T3 host cells (AID 1885);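 further: signal also drops with host cell toxicity which is not excluded here; 0% = plate median of DMSO wells and 100% = zero luminescence signal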
# Conditions: T. cruzi beta-gal in NIH3T3, luminescence, 90 h; stronger effect = higher value; concentration not given here
# In short: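 compound dosing = single 50 nL compound addition per well in DMSO | material = NIH/3T3 host cells with β-galactosidase reporter T. cruzi | input = 5,000 host fibroblasts per well | timing = ≥90 h infection period, 3 h prior cell attachment | read-out basis = percent inhibition of parasite-derived β-gal signal | detection = GalScreen β-gal luminescence, detergent lysis, 60 min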
row,SMILES,inhibition
1,COc1ccccc1NC(=O)CN(c1ccccc1OC)S(=O)(=O)c1ccccc1,2.04%
2,CC(C)Nc1nnc(SC(C)C(=O)N(C)C2CCCCC2)s1 (stereo unspecified),-3%
3,COc1ccc(C)cc1S(=O)(=O)Nc1cc2c3c(c1)CCC(=O)N3CCC2,-2.17%
4,COc1ccc(NC(=O)CCS(=O)(=O)c2cc3c(cc2Cl)NC(=O)CO3)cc1OC,1.37%
5,O=C(CSc1nc2[nH]ncc2c(=O)[nH]1)Nc1ccc(F)cc1,-0.401%
6,CN(C)CCOCCOc1ccc(Cl)c2ccccc12,33.2%
7,COc1ccc(CC(=O)Nc2ccc3c(c2)CCC3)cc1S(=O)(=O)N1CCOCC1,-10.7%
8,CCc1ccc2c(c1)C1(NN=C(c3ccccc3)S1)C(=O)N2 (stereo unspecified),73% (active)
9,O=C1N[C@@H](Cc2ccccc2)C(=O)N2[C@H]1C[C@]1(Br)c3ccccc3N(S(=O)(=O)c3ccccc3)[C@H]21,-12.8%
10,N#C/C(=C\c1ccccc1C(F)(F)F)C(=O)Nc1ccccc1F,-1.24%
11,CC1(C)CC(=O)c2c(n(S(=O)(=O)c3ccccc3)c3ccc(NS(=O)(=O)c4ccccc4)cc23)C1,63.5% (active)
12,COc1ccccc1C(CNC(=O)c1cccc(NS(=O)(=O)c2ccc(Br)cc2)c1)N(C)C (stereo unspecified),0.0669%
13,COC(C[C@@H]1O[C@@H]1C(=O)[C@@H](C)OCc1ccccc1)OC,3.07%
14,Cc1ccc(NC(=O)c2cnc(SCC(=O)NCC3CCCO3)n(C)c2=O)cc1 (stereo unspecified),-7.14%
15,Cc1ccc2nc(N3CCN(C(=O)c4ccco4)CC3)sc2c1,-3.92%
16,Cc1ncc(CO)c(/C=N/NC(=O)c2cccc(S(=O)(=O)N3CCCC3)c2)c1O,-9.29%
17,CC(=O)Nc1ccc(NC(=O)COc2ncnc3ccccc23)cc1,-17.1%
18,O=C(CSc1ncnc2c1nnn2Cc1ccc(F)cc1)NC1CCCC1,59.1% (active)
19,Oc1c(CN2CCN(c3ccc(F)cc3)CC2)cc(Cl)c2cccnc12,59.9% (active)
20,CC1CCCCN1S(=O)(=O)c1ccc(C(=O)Nc2nnc(-c3cccs3)o2)cc1 (stereo unspecified),43.1%
21,Cc1cccc(C(=O)OC(C)CN2CCCC2)c1 (stereo unspecified),-8.01%
22,COc1ccccc1OCCNC(=O)c1cc([N+](=O)[O-])cc([N+](=O)[O-])c1,72.3% (active)
23,COc1ccccc1C(c1nnnn1C(C)(C)C)N1CCN(Cc2ccccc2)CC1 (stereo unspecified),-3.59%
24,CCn1c(/C=C/c2ccc([N+](=O)[O-])o2)nc2ccccc2c1=O,85.9% (active)

row,SMILES,inhibition
1,O=[N+]([O-])c1ccc2oc(-c3cccc(O)c3)nc2c1,-23.1%
2,CC(=O)Nc1cccc(C(=O)OCC(=O)Nc2nnc(-c3ccccc3)o2)c1,-2%
3,NC(N)=Nc1nc(-c2ccccc2)c2cc(Cl)ccc2n1,65.4% (active)
4,OCC1(Cc2ccccc2)CCN(Cc2cc3ccccc3o2)CC1,16.6%
5,Cc1cc(C)nc(S/C=C/C(=O)c2ccccc2)n1,12%
6,Cc1nc(N2CCOCC2)c2c(C)c(C(=O)Nc3ccc(C(F)(F)F)cc3)sc2n1,68% (active)
7,Cc1ccc(NC(=O)CSc2cccc3cccnc23)c(C)c1,26.2%
8,COCCn1cnc2c1c(=O)n(Cc1ccc(Br)cc1)c(=O)n2Cc1ccccc1,19.6%
9,COc1ccc(CCNC(=O)CS(=O)(=O)Cc2nc(-c3ccc(C)cc3)oc2C)cc1OC,5.37%
10,COc1ccccc1OCCNC(=O)CCNC(=O)c1ccccc1Cl,-10.4%
11,CCCS(=O)(=O)N1CCN=C1SCc1cccc(F)c1,6.03%
12,Cc1cc(=O)oc2cc(OCCC[n+]3ccccc3)ccc12,1.14%
13,CN1CCC(=NNC(=O)c2ccc(N(Cc3ccc(Cl)cc3)S(C)(=O)=O)cc2)CC1,8.52%
14,COc1ccc(Cc2nnc(SCC(=O)Nc3ccc(C)c(Cl)c3)[nH]c2=O)cc1,23.1%
15,Cc1nc(Nc2ccc3c(c2)OCCO3)c2nnn(Cc3ccccc3Cl)c2n1,54.7% (active)
16,CC(=O)Nc1nc2ccccc2n1Cc1ccc(C)cc1,79.7% (active)
17,CC(C)c1nc(SCC(=O)NC(=O)NC(C)(C)C)n[nH]1,-2.85%
18,CCN1C(=O)[C@H]2[C@@H](c3ccc(-c4ccc(F)cc4)cc3)N[C@@](Cc3ccccc3)(C(=O)OC)[C@H]2C1=O,41.5%
19,CN(C)CCN(C(=O)C1CCCCC1)c1nc2cc3c(cc2s1)OCO3,28.7%
20,O=C(CCN1CCN(C/C=C/c2ccccc2)CC1)Nc1ccccc1Cl,33.5%
21,NC(=O)Cc1nc2scc(-c3ccc(Cl)cc3)c2c(=O)[nH]1,-9.75%
22,CCN(CC)c1ccc(S(=O)(=O)N2CCOCC2)cc1NC(=O)CSc1cccc[n+]1[O-],5.13%
23,Cc1occc1C(=O)NC1CCCN(Cc2ccc(CC(C)C)cc2)C1 (stereo unspecified),57.7% (active)
24,Cc1ccc(C(=O)NNC(=O)C(C)Oc2ccc3ccccc3c2)o1 (stereo unspecified),-1.31%

row,SMILES,inhibition
1,c1ccc(Nc2nc(-c3ccncc3)cs2)nc1,64% (active)
2,CCC(=O)/C(=C(/O)c1ccccc1)c1nc2ccccc2[nH]1,3.53%
3,CCn1c(SCc2ccccc2)nc2cc(OC)c(OC)cc2c1=O,18.8%
4,O=C(Nc1ccccc1Cl)Nc1cccc2cccnc12,3.14%
5,Cc1ccn(C(CC(=O)c2ccc(Br)cc2)C(=O)O)n1 (stereo unspecified),-6.81%
6,COc1ccccc1CNC(=O)COn1nnc2ccc(S(=O)(=O)N3CCOCC3)cc21,3.8%
7,Cc1ccc(Nc2nc(CSc3nnc(-c4ccncc4)n3-c3ccccc3C)cs2)cc1,57.4% (active)
8,COc1ccc(-c2ccc(Nc3ccc(S(=O)(=O)N4CCCC4)cc3)nn2)cc1OC,14.2%
9,O=C(CSc1ncnc2c1oc1ccccc12)NC1CCCC1,9.78%
10,COc1cc(C(=O)NNC(=O)c2ccc(S(=O)(=O)N3CCCCC3)cc2)cc(OC)c1OC,-12.8%
11,COc1ccc(S(=O)(=O)N(CC(=O)N/N=C/c2ccccc2C(=O)O)c2ccccc2OC)cc1,20.6%
12,CC1CCN(c2ccc(-c3ccc(NC(=O)c4ccco4)cc3)nn2)CC1,6.55%
13,O=C(N/N=C/c1cccc(OC(=O)c2ccc([N+](=O)[O-])cc2)c1)c1cccnc1,-36.5%
14,COc1ccc(N=Cc2c(O)[nH]c3ccccc23)cc1OC,-17.8%
15,Cc1cc(OCC(=O)NC2CCN(C)CC2)ccc1[N+](=O)[O-],49.2%
16,CC(=O)Nc1ccc(NC(=O)CSC2=NS(=O)(=O)c3ccccc3N2)cc1,0.486%
17,CCCCN(C(=O)c1ccc(C)o1)c1c(N)n(CCCC)c(=O)[nH]c1=O,-0.399%
18,O=C(COC(=O)c1ncc(Cl)c(Cl)c1Cl)NCc1cccs1,-17.6%
19,CC(C)(C)NC(=O)Cn1cnc2cc([N+](=O)[O-])ccc2c1=O,33.5%
20,Cc1csc(NC(=O)C2=COCCO2)n1,-7.78%
21,O=C(NCc1ccccc1)C1=C[C@H](C2CC2)C[C@H](OCc2ccc(CO)cc2)O1,15%
22,Cc1ccc(-c2csc(NC(=O)C3=COCCO3)n2)cc1C,71.6% (active)
23,COc1ccc(C(CNC(=O)c2ccc(S(=O)(=O)Nc3ccccc3C)cc2)N2CCOCC2)cc1 (stereo unspecified),-0.159%
24,O=C(CN1CCCCCC1)Nc1ccc(S(=O)(=O)N2CCCCC2)cc1,-0.319%

row,SMILES,inhibition
1,CC(OC(=O)c1ccc(S(=O)(=O)N2CCOCC2)cc1)c1ccccc1 (stereo unspecified),1.58%
2,CCCOc1ccc(NC(=O)C2OC3OC(C)(C)OC3C3OC(C)(C)OC23)cc1 (stereo unspecified),4.62%
3,COc1ccccc1N(CC(=O)Nc1ccccc1C(=O)N1CCCC1)S(C)(=O)=O,-3.65%
4,CC(C)c1ccccc1OCC(O)CN(CC(O)COc1cccc2ccccc12)C(C)C (stereo unspecified),57.2% (active)
5,COc1cccc(C(=O)NCCS(=O)(=O)NCC2CCCO2)c1 (stereo unspecified),-7.57%
6,O=C(COc1ccc(Cl)cc1)NCCS(=O)(=O)N1CCN(c2ccc(F)cc2)CC1,11.2%
7,O=C(N/N=C/c1sc(N2CCCCC2)nc1-c1cccs1)c1cccnc1,65% (active)
8,COc1ccc(OC)c(NC(=O)c2ccc3c(c2)C(=O)N(c2ccc(OC(C)=O)cc2)C3=O)c1,-18%
9,CC(NC(=O)COC(=O)c1ccc2c(c1)OCO2)c1ccccc1 (stereo unspecified),-10.2%
10,O=C(N/N=C/c1ccccn1)c1cccnc1,3.75%
11,Cc1cc(OCCCCOc2ccc(C#N)cc2)ccc1[N+](=O)[O-],19.5%
12,COc1cccc(CNCCc2c[nH]c3ccccc23)c1OCc1ccccc1F,39.3%
13,c1ccc2c(NC3C4CC5CC(C4)CC3C5)nc(N3CCOCC3)nc2c1 (stereo unspecified),54.9% (active)
14,COCCCNC(NC(=O)c1ccc(OC)cc1)C(Cl)(Cl)Cl (stereo unspecified),-20.9%
15,Cc1ccccc1OCC(O)CN1CCN(c2ccccn2)CC1 (stereo unspecified),0.87%
16,CN=c1scc(-c2cc(OC)ccc2OC)n1/N=C/c1c(C)[nH]c2ccccc12,73.4% (active)
17,CCc1ccccc1NC(=O)CN(c1ccc(OC)cc1OC)S(=O)(=O)c1ccccc1[N+](=O)[O-],58.4% (active)
18,CSc1ncccc1C(=O)N1CCCC(CCC(=O)NCc2ccccc2F)C1 (stereo unspecified),2.43%
19,COc1cc(/C=C2/SC(=S)N(Cc3ccccc3)C2=O)cc(OC)c1O,-5.6%
20,O=C(CCC1CCCN(C(=O)c2ccc(F)c(F)c2)C1)N1CCN(c2ccccn2)CC1 (stereo unspecified),9.19%
21,C(=N\N1CCN(c2ccccn2)CC1)/C1=C(N2CCOCC2)C(=C/c2ccccc2)/CC1,-15.4%
22,COc1ccc(CSc2nc(N3CCOCC3)c3c(c2C#N)CC(C)(C)OC3)cc1,60.5% (active)
23,CC(C)(C)SCCNC(=O)c1cccc([N+](=O)[O-])c1,-5.13%
24,CC(=O)NCCC(=O)Nc1nc(-c2ccc3c(c2)OCCO3)cs1,-11.7%
